Test results from ChEMBL document CHEMBL1146160, “Synthesis and evaluation of some lipidic aminoalcohols and diamines as immunomodulators” (Bioorg Med Chem Lett, 2006).
Calls of active or inactive are those of the source. The rule behind the calls is not given here.

What was measured:
Macrophage [1] = assay: Increase in nitric oxide production in LPS-pre-stimulated rat alveolar macrophages; assay type: functional, cell-based
[2] = Inhibition of concanavalin A-stimulated lymphoproliferation in BALB/c mouse splenocytes at 10 ug/ml by MTT assay; assay type: functional; details: Splenocyte
[3] = Cytotoxicity against BALB/c mouse splenocytes at 10 ug/ml by MTT assay; assay type: cell-based; details: splenocyte
How it was run: (§1)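 Run in parallel with the proliferation assay on splenocyte cultures without Con-A, with MTT colourimetric read-out. Cytotoxicity % = [1 − OD(cells+compd)/OD(cells)] × 100.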

[4] = Cytotoxicity against BALB/c mouse splenocytes at 1 ug/ml by MTT assay; assay type: cell-based; details: splenocyte; how it was run: as §1
[5] = Inhibition of concanavalin A-stimulated lymphoproliferation in BALB/c mouse splenocytes at 1 ug/ml by MTT assay; assay type: functional; details: Splenocyte
Macrophage [6] = assay: Increase in nitric oxide production in normal rat alveolar macrophages; assay type: functional, cell-based
Macrophage [7] = assay: Increase in nitric oxide production in LPS-pre-stimulated rat alveolar macrophages at 100 ug/ml; assay type: functional
Lymphocyte = assay: Reduction of rat lymphocyte stimulation by Graft-vs-Host assay relative to cyclophosphamide; assay type: functional; design: scale not given: the % may be the effect or the level left
How it was run: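 In a Graft-vs-Host assay measuring immunosuppressant ability, cyclophosphamide at 100 mg/kg/day served as the reference drug.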

Macrophage [8] = assay: Increase in nitric oxide production in LPS-pre-stimulated rat alveolar macrophages at 10 ug/ml; assay type: functional

Row | SMILES | Activity (Macrophage [1]) | inhibition at 10 µg/mL [2] [%] | Activity [3] [%] | Activity [4] [%] | inhibition at 1 µg/mL [5] [%] | Activity (Macrophage [6]) | Activity (Macrophage [7]) [%] | Activity (Lymphocyte) [%] | Activity (Macrophage [8]) [%]
1 | CCCCCCCCCCCCCCC(N)COCc1ccccc1 (stereo not given) | inactive | 79.1 | 12.2 | 0 | 0 | inactive | – | – | –
2 | CCCCCCCCCCCCCCC(CNC(=O)CCCC(=O)O)NC(=O)OC(C)(C)C (stereo not given) | inactive | 80.8 | 1.2 | 0 | 19.3 | – | – | – | –
3 | CCCCCCCCCCCCCCC(CO)N(CCCC)CCCC (stereo not given) | – | 50.3 | 11.7 | – | – | – | – | – | –
4 | CCCCCCCCCCCCCCC(COCc1ccccc1)N(CC)CC (stereo not given) | – | 72.6 | 15.6 | 14.1 | 71.6 | – | – | – | –
5 | CCCCCCCCCCCCCCC(CN(CC)CC)NC(=O)OC(C)(C)C (stereo not given) | – | 89.5 | 7.8 | 6.5 | 65.2 | – | – | – | –
6 | CCCCCCCCCCCCCCC(NC(=O)OC(C)(C)C)C(=O)O (stereo not given) | – | 32.9 | 5.1 | – | – | – | – | – | –
7 | CCCCCCCCCCCCCCC(COCc1ccccc1)NCC (stereo not given) | – | 49.8 | 11.9 | – | – | – | – | – | –
8 | CCCCCCCCCCCCCCC(CO)NC(=O)CCCC(=O)O (stereo not given) | – | 49.1 | 14.5 | – | – | – | – | – | –
9 | CCCCCCCCCCCCCCC(CO)N(CC)CC (stereo not given) | – | 79.5 | 12.8 | 7.5 | 74.8 | – | – | – | –
10 | CCCCCCCCCCCCCCC(CO)NC(=O)CCCC(=O)OC (stereo not given) | – | 50.2 | 18.9 | – | – | – | – | – | –
11 | CCCCCCCCCCCCCCC(N)CO (stereo not given) | – | 72.4 | 20.2 | 15.1 | 68.7 | – | – | – | –
12 | CCCCCCCCCCCCCCC(COCc1ccccc1)NC(=O)CCCC(=O)OC (stereo not given) | inactive | 3.4 | 2.5 | – | – | inactive | – | – | –
13 | CCCCCCCCCCCCCCC(COCc1ccccc1)NC(=O)CCCC(=O)O (stereo not given) | inactive | 65.4 | 6.4 | 0 | 27.8 | inactive | – | – | –
14 | CCCCCCCCCCCCCCC(CO)NCCCCCCCCCC (stereo not given) | – | 59.8 | 12.6 | 6.6 | 12 | – | – | – | –
15 | CCCCCCCCCCCCCCC(C(=O)O)N(CC)CC (stereo not given) | – | 43.1 | 12.1 | – | – | – | – | – | –
16 | CCCCCCCCCCCCCCC(CN)NC(=O)OC(C)(C)C (stereo not given) | – | 81.2 | 4.3 | 4.2 | 73.4 | inactive | 29 | 32 | 20
17 | CCCCCCCCCCCCCCC(N)CN (stereo not given) | – | 50.1 | 2.5 | – | – | – | – | – | –
18 | CCCCCCCCCCCCCCC(N)CN(CC)CC (stereo not given) | inactive | 84.5 | 24.2 | 1.7 | 74.2 | inactive | – | – | –
19 | CCCCCCCCCCCCCCC(N)CNC(=O)CCCC(=O)O (stereo not given) | inactive | 51 | 12.8 | – | – | inactive | – | – | –
20 | CCCCCCCCCCCCCCC(NCCCC)C(=O)O (stereo not given) | – | 32.9 | 5.1 | – | – | – | – | – | –
21 | CCCCCCCCCCCCCCC(CO)NCC (stereo not given) | – | 72.9 | 17.1 | 10.5 | 68.4 | – | – | – | –
22 | CCCCCCCCCCCCCCC(CO)NCCCC (stereo not given) | – | 49.1 | 16.4 | – | – | – | – | – | –
23 | CCCCCCCCCCCCCCC(C(=O)O)N(CCCC)CCCC (stereo not given) | – | 47.8 | 12.5 | – | – | – | – | – | –
24 | CCCCCCCCCCCCCCC(CO)NCCCCCC (stereo not given) | – | 78.4 | 14.6 | 5 | 74.1 | inactive | 25 | 63 | –
